The values that follow come from PubChem BioAssay AID624398 (The Scripps Research Institute Molecular Screening Center, 2012).

pIC50: −log10 of the molar value. Calls of active or inactive are those of the source.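 Rule for the calls: active = estrogen-induced reporter signal reduced by at least 20%; inactive = reduction of reporter signal under 20%.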

The first experiment concerns BG1Luc4E2 ERE-luciferase, estradiol-induced, luminescence, 24 h. Nature of the experiment: suppression of estradiol-induced ERE reporter expression – BG1Luc4E2 ovarian carcinoma cells, luminescence, set 2, counter-screen for AHR activator project, late-stage follow-up (AID 624398).
Settings: not given
In a few lines: (§1)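 Material: 2xERE luciferase reporter; buffer or medium: charcoal-stripped serum medium after 5-day estrogen depletion; also added: 1 nM estradiol; times: 24 h exposure at 37 °C; technique: luciferase luminescence measured after cell lysis; replicates: triplicate wells for the 10 µM dose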
In general terms: A counterscreen serves to expose hits that act by an unwanted route or on another target.
For `Cc1ccc(-c2cc(-c3ccc(F)cc3)n[nH]2)c(O)c1`, the pIC50 (commonly the negative decadic logarithm of the IC50, by convention in mol/L) was 4.70.

As for `Cc1ccc(-c2cc(-c3ccc(Cl)cc3)n[nH]2)c(O)c1`, the negative-log IC50 (pIC50) is 4.52.

Tested on in another experiment: not listed separately
The description is as above. The settings on record: BG1Luc4E2 ERE-luciferase, estradiol-induced, luminescence, 24 h; at 10 µM; hits give high values. In a few lines:
as §1
Consider `COc1ccc(Cl)cc1NC(=O)c1ccc(C(=O)Nc2cc(Cl)ccc2OC)nc1`, for which the inhibition (as a rule, the change of the read-out against control, counted positive when it falls) was 79.6%. Still for that read-out and setting: the same measure for `COc1ccc(-c2cc(-c3ccc(C)cc3O)[nH]n2)cc1`: 40.9%. For `O=C(CSc1nc(-c2ccc(F)cc2)cs1)Nc1ccccn1`, the inhibition was -26.7% (inactive). Still for that read-out and setting: the same measure for `Cc1csc(SCC(=O)Nc2ccccn2)n1`: 12.2% (inactive); for `Cc1ccc(O)c(-c2cc(-c3ccccc3Cl)[nH]n2)c1`: 66.3%; for `Cc1cccc(C)c1NC(=O)c1ccc(C(=O)Nc2c(C)cccc2C)nc1`: -12.6% (inactive).

Regarding `Cc1cccc(NC(=O)c2cc(-c3ccc(C)cc3O)n[nH]2)c1`, the inhibition was -95.6% (inactive). For `O=C(CSc1nc2ccccc2s1)Nc1ccc(Cl)cn1`, the inhibition was 38.8%. Still for that read-out and setting: in the case of `CCOC(=O)c1c(C)nn(-c2cc(Cl)ccc2Cl)c1C` it was 29%; in that of `COc1ccc(Nc2cc(Cl)nc(N)n2)cc1OC`, -18.4% (inactive). Same read-out and setting: in the case of `CN(Cc1cc(-c2cccs2)n[nH]1)Cc1coc2ccccc2c1=O` it was -31.1% (inactive). The same measure, in the same setting: the same measure for `O=C(CSc1nc2ccccc2s1)Nc1ccccn1`: 79%; for `CCOc1ccccc1NC(=O)c1ccc(C(=O)Nc2ccccc2OCC)nc1`: -45.6% (inactive); for `COc1ccc(NC(=O)c2ccc(C(=O)Nc3ccc(OC)cc3OC)nc2)c(OC)c1`: 19.4% (inactive). As to `Nc1nc(Cl)cc(Nc2ccc(Oc3ccccc3)cc2)n1`, the inhibition was -6.3% (inactive). `COc1ccc(O)c(-c2cc(-c3cccs3)[nH]n2)c1`: the inhibition is 43.1%. Regarding `Cc1cc(Br)cc(C)c1Nc1ccnc(Nc2ccc(C#N)cc2)n1`, the inhibition was 92.9%. Still for that read-out and setting: in the case of `Nc1nc(Cl)cc(Nc2ccccc2F)n1` it was 8% (inactive); in that of `Cc1ccc(NC(=O)c2ccc(C(=O)Nc3ccc(C)cc3C)nc2)c(C)c1`, 33.6%; in that of `COc1ccc(Nc2cc(Cl)nc(N)n2)cc1`, -52.4% (inactive). Still for that read-out and setting: in the case of `Cc1ccnc(NC(=O)CSc2nc3ccccc3s2)c1` it was 16.1% (inactive); in that of `Cc1cc(Nc2ccc(F)cc2)nc(N)n1`, 15.8% (inactive).
